Each structure is given as a SMILES string. pIC50: −log10 of the molar value.

Broadly, the inhibition is how much of the control response was suppressed. Broadly, the pIC50 is the IC50 on a negative log10 scale, so that one unit is a factor of ten.

Experiment [1] has as its target T1, Serine/threonine-protein kinase ULK1 (Homo sapiens) (UniProt O75385).
T1 sequence (whole entry): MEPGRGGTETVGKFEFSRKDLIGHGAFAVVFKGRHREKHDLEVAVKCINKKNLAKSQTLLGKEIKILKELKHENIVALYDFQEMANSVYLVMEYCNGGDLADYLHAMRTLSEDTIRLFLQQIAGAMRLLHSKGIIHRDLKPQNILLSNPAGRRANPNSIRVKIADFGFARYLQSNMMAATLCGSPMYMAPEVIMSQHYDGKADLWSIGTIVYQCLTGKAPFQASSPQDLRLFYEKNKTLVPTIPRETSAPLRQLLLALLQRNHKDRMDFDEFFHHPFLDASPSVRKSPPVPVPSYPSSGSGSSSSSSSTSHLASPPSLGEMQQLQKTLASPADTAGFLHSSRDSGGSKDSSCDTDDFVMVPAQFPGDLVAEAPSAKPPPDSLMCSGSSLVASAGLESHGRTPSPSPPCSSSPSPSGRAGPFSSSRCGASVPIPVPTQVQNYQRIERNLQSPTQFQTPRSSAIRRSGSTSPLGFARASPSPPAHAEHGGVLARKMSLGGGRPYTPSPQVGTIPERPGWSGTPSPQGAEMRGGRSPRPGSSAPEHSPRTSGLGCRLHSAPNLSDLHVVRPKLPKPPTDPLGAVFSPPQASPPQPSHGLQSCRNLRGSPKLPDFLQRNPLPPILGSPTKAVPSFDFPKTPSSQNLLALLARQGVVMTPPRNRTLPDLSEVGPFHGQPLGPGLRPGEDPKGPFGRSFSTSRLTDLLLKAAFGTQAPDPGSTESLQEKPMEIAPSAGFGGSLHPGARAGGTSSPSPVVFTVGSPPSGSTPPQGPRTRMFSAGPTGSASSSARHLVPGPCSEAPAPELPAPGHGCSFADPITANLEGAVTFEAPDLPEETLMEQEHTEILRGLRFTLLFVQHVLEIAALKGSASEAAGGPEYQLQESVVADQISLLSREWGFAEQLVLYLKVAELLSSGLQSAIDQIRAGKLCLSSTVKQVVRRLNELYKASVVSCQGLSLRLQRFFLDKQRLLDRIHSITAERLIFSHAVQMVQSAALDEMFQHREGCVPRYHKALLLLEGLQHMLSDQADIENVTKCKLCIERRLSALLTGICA
Description: Inhibition of recombinant human ULK1 at 10 uM preincubated for 60 mins followed by substrate addition and measured after 30 mins by ADP-glo assay. The note with it: time 90.0 min. Put shortly: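 Recombinant ULK1 activity was measured by ADP-Glo luminescence of ADP formed, in 40 mM Tris pH 7.5, 20 mM MgCl₂, 0.1 mg/ml BSA and […]. After the kinase reaction, plates were mixed 2 min and held 40 min at room temperature. Detection reagent was then added for 30 min at room temperature before luminescence was read.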

A further experiment relates to A549. In words: Antiproliferative activity against human A549 cells assessed as reduction in cell viability after 24 hrs by MTT assay. Type of experiment: functional, cell-based. The following applies: A549, 24 h. Put shortly: (§1)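 Cells seeded at 5.5 × 10⁴ cells/mL in 96-well plates and grown 24 h before exposure to graded compound concentrations. Viability read by MTT after 24 h. A549, MCF-7 and MDA-MB-468 were kept in DMEM with 10% FBS under 5% CO₂; HL60 and U937 in RPMI 1640 with 10% FBS. IC50 taken as mean of triplicate tests.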

Another experiment relates to U-937. In words: Antiproliferative activity against human U937 cells assessed as reduction in cell viability after 24 hrs by MTT assay. Format: functional, cell-based. The note with it: U-937, 24 h. Put shortly:
as §1
A general note: Tetrazolium dyes change colour on reduction, which living cells bring about.

The next experiment deals with HL-60. In words: Antiproliferative activity against human HL60 cells assessed as reduction in cell viability after 24 hrs by MTT assay. Type of experiment: functional, cell-based. The following applies: HL-60, 24 h. The gist of the method: as §1
The subject of a further experiment is MDA-MB-468. In words: Antiproliferative activity against human MDA-MB-468 cells assessed as reduction in cell viability after 24 hrs by MTT assay. Type of experiment: functional, cell-based. The note with it: MDA-MB-468, 24 h. The gist of the method:
as §1

The next experiment concerns MCF7. Description: Antiproliferative activity against human MCF-7 cells assessed as reduction in cell viability after 24 hrs by MTT assay. Type of experiment: functional, cell-based. The note with it: MCF7, 24 h. Put shortly:
as §1

With `CNC(=O)c1ccccc1Oc1nc(Nc2cccc(C(F)(F)F)c2)ncc1Br`, in experiment [1], the inhibition was determined as 38.8%. Further, the negative logarithm of the IC50 (pIC50) is 4.55 with A549; 4.34 with U-937; 4.36 with HL-60; 4.48 with MDA-MB-468; 4.24 with MCF7.
On to `CCN(CC)CCNc1ccnc(Nc2cc(OC)c(OC)c(OC)c2)n1`, for which the inhibition in experiment [1] stood at 13.4%. For the same compound, the pIC50 in the experiment on A549 is 4.33; with U-937, under 4.30; in the experiment with HL-60, under 4.30; with MDA-MB-468 it was under 4.30; with MCF7, under 4.30.
In the case of `CNC(=O)c1ccccc1Oc1nc(Nc2cccc(OC)c2)ncc1Br`, in experiment [1], the inhibition amounted to 50.5%. Moreover, the pIC50 in the experiment on A549 was 5.21; in the experiment with U-937, 4.61; in the experiment with HL-60, 4.79; with MDA-MB-468, 4.75; in the experiment with MCF7, 4.74.
Consider `CNC(=O)c1ccccc1Oc1nc(Nc2ccccc2OC)ncc1Br`, for which the inhibition in experiment [1] was determined as 19.2%. For the same compound, the negative-log IC50 (pIC50) with A549 is 4.39; in the experiment on U-937, 4.28; in the experiment with HL-60, under 4.30; in the experiment on MDA-MB-468, under 4.30; in the experiment on MCF7, under 4.30.
On to `Cc1cccc(Nc2ncc(Br)c(Oc3ccc(OCc4ccccc4)cc3)n2)c1`, for which the inhibition in experiment [1] was determined as 16.3%. For the same compound, the pIC50 was 4.31 in the experiment with A549; under 4.30 in the experiment with U-937; under 4.30 in the experiment on HL-60; under 4.30 in the experiment with MDA-MB-468; under 4.30 with MCF7.
For `O=[N+]([O-])c1ccc(Oc2nc(Nc3ccc(Br)cc3)ncc2Br)c(F)c1`, the inhibition in experiment [1] came to 12.5%. Further, the pIC50 is 4.29 with A549; under 4.30 in the experiment with U-937; under 4.30 in the experiment on HL-60; under 4.30 in the experiment with MDA-MB-468; under 4.30 with MCF7.
For the compound `CNC(=O)c1ccccc1Oc1nc(Nc2cc(OC)c(OC)c(OC)c2)ncc1Br`, the pIC50 with A549 is 5.17; in the experiment with U-937, 4.60; in the experiment with HL-60, 4.72; in the experiment on MDA-MB-468, 4.74; in the experiment on MCF7, 4.58.
As for `CCN(CC)CCNc1nc(Nc2cc(OC)c(OC)c(OC)c2)ncc1I`, the inhibition in experiment [1] was 44.9%. Moreover, the pIC50 in the experiment with A549 was 4.77; with U-937 it was 4.66; with HL-60 it was 4.67; in the experiment on MDA-MB-468 it was 4.49; with MCF7 it was 4.49.
Consider `COc1cc(Nc2nccc(NCCCN)n2)cc(OC)c1OC`, for which the inhibition in experiment [1] worked out at 17.7%. Moreover, the pIC50 in the experiment with A549 was 4.53; in the experiment on U-937, under 4.30; in the experiment on HL-60, under 4.30; in the experiment on MDA-MB-468 it was 4.34; with MCF7, under 4.30.
As to `CNC(=O)c1ccccc1Oc1nc(Nc2ccc(Cl)cc2F)ncc1Br`, the inhibition in experiment [1] amounted to 17.8%. The pIC50 is 4.42 in the experiment with A549; under 4.30 with U-937; under 4.30 with HL-60; under 4.30 in the experiment with MDA-MB-468; under 4.30 with MCF7.
Turning to `CNC(=O)c1ccccc1Oc1nc(Nc2ccc(C)cc2C)ncc1Br`, the inhibition in experiment [1] came out at 38.2%. Further, the pIC50 with A549 was 4.56; in the experiment on U-937, 4.30; in the experiment on HL-60, 4.49; in the experiment with MDA-MB-468, 4.39; with MCF7 it was 4.35.
As to `CNC(=O)c1ccccc1Oc1nc(Nc2ccc(C(F)(F)F)cc2)ncc1Br`, the inhibition in experiment [1] came to 21.6%. The pIC50 in the experiment with A549, with U-937, in the experiment on HL-60, with MDA-MB-468 and in the experiment with MCF7 was under 4.30 in each case.
Consider `CNC(=O)c1ccccc1Oc1nc(Nc2cccc(Br)c2)ncc1Br`, for which the inhibition in experiment [1] worked out at 62.7%. Further, the pIC50 in the experiment on A549 is 4.97; with U-937, 4.31; with HL-60 it was 4.41; in the experiment with MDA-MB-468, 4.50; with MCF7, 4.37.
For the compound `Cc1cccc(Nc2ncc(Br)c(Oc3ccc(Br)cc3)n2)c1`, in experiment [1], the inhibition amounted to 25.7%. The pIC50 is 4.99 in the experiment with A549; 4.73 in the experiment with U-937; 4.83 with HL-60; 4.50 with MDA-MB-468; 4.72 in the experiment on MCF7.
In the case of `CNC(=O)c1ccccc1Oc1nc(Nc2cccc(C(C)C)c2)ncc1Br`, the inhibition in experiment [1] was found to be 84%. In addition, the pIC50 in the experiment with A549 was 5.15; with U-937 it was 4.85; in the experiment with HL-60, 4.76; with MDA-MB-468, 4.71; with MCF7, 4.58.
`O=[N+]([O-])c1ccc(Oc2nc(Nc3ccc(Cl)cc3)ncc2Br)c(F)c1`: in experiment [1], the inhibition is 15.7%. The negative-log IC50 (pIC50) was 4.43 with A549; 4.37 with U-937; under 4.30 in the experiment on HL-60; under 4.30 in the experiment with MDA-MB-468; under 4.30 in the experiment with MCF7.
Take `Cc1cccc(Nc2ncc(Br)c(Oc3cccc(F)c3)n2)c1`: in experiment [1], the inhibition came out at 49.3%. Further, the pIC50 in the experiment with A549 was 4.86; in the experiment on U-937, 4.71; in the experiment with HL-60 it was 4.81; with MDA-MB-468, 4.53; in the experiment on MCF7, 4.57.
Regarding `CNC(=O)c1ccccc1Oc1nc(Nc2cccc(C)c2)ncc1Br`, in experiment [1], the inhibition was determined as 73.7%. Moreover, the pIC50 is 5.21 in the experiment with A549; 4.80 in the experiment on U-937; 4.79 in the experiment with HL-60; 4.73 with MDA-MB-468; 4.78 with MCF7.
On to `CCOc1ccccc1Oc1nc(Nc2cccc(C)c2)ncc1Br`, for which, in experiment [1], the inhibition came to 75.7%. The pIC50 is 4.69 with A549; 4.41 with U-937; 4.46 in the experiment on HL-60; 4.50 in the experiment on MDA-MB-468; 4.41 in the experiment on MCF7.
In the case of `Cc1cccc(Nc2ncc(Br)c(Oc3cccc([N+](=O)[O-])c3)n2)c1`, the inhibition in experiment [1] came out at 40.2%. Further, the pIC50 in the experiment on A549 was 4.61; in the experiment with U-937, 4.29; with HL-60 it was 4.41; in the experiment on MDA-MB-468 it was 4.44; in the experiment on MCF7 it was under 4.30.
As to `CNC(=O)c1ccccc1Oc1nc(Nc2ccccc2F)ncc1Br`, the inhibition in experiment [1] was 27.4%. Also, the pIC50 with A549 was 4.45; in the experiment with U-937 it was under 4.30; in the experiment on HL-60, under 4.30; in the experiment with MDA-MB-468, under 4.30; in the experiment on MCF7, under 4.30.
Consider `COc1cc(Nc2ncc(I)c(NCCCN)n2)cc(OC)c1OC`, for which, in experiment [1], the inhibition stood at 32.3%. Also, the pIC50 with A549 is 4.40; in the experiment on U-937 it was 4.40; with HL-60 it was 4.36; in the experiment with MDA-MB-468 it was under 4.30; with MCF7, under 4.30.
Regarding `CNC(=O)c1ccccc1Oc1nc(Nc2ccc3c(c2)OCO3)ncc1Br`, the inhibition in experiment [1] was 22.2%. Further, the pIC50 in the experiment with A549, in the experiment with U-937, in the experiment with HL-60, in the experiment with MDA-MB-468 and in the experiment on MCF7 was under 4.30 in each case.
In the case of `Cc1cccc(Nc2ncc(Br)c(Oc3cc(Cl)cc(Cl)c3)n2)c1`, the inhibition in experiment [1] was 3.78%. Also, the pIC50 in the experiment with A549 is 4.36; in the experiment with U-937 it was under 4.30; with HL-60 it was under 4.30; with MDA-MB-468 it was under 4.30; in the experiment with MCF7, under 4.30.
Regarding `CNC(=O)c1ccccc1Oc1nc(Nc2ccc(Br)cc2)ncc1Br`, in experiment [1], the inhibition was found to be 40.1%. Further, the pIC50 in the experiment on A549 is 4.63; in the experiment on U-937, under 4.30; with HL-60, 4.40; in the experiment on MDA-MB-468, 4.44; with MCF7, under 4.30.

For the origin of these results see ChEMBL document CHEMBL4706589, “Discovery of 5-bromo-4-phenoxy-N-phenylpyrimidin-2-amine derivatives as novel ULK1 inhibitors that block autophagy and induce apoptosis in non-small cell lung cancer” (Eur J Med Chem, 2020).
